# Tests used:
# Type in all cases: functional
# Rattus norvegicus [1] = assay: Percent decrease in HDL-cholesterol in obese Zucker rats after 2 weeks of treatment at a dose of 3 mg/kg/day; parameters: scale not given: the % may be the effect or the level left
# Procedure, shortened: (§1)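 Female Zucker fatty rats [Crl:(Zuc)-faBR], 10–12 weeks, 400–500 g, acclimated 7 days on chow. Compound or vehicle (20% EtOH/80% PEG-200) given by daily oral gavage for 2 weeks, 0–100 mg/kg/day. After a 6 h fast, blood was taken before dosing, at 1 wk and at 2 wk. Serum lipids, NEFA and insulin (ELISA) were measured; glucose by glucometer. HDL/non-HDL-C came from Superose 6 gel-filtration profiles. Values are % change from pretreatment, mean ± SEM.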
# Rattus norvegicus [2] = assay: Amount of nonesterified fatty acids in obese Zucker rats after 2 weeks of treatment at a dose of 100 mg/kg/day
# Procedure, shortened: (§2)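 Female Zucker fatty rats [Crl:(Zuc)-faBR], 10–12 weeks old (400–500 g), dosed once daily by oral gavage in 20% EtOH/80% PEG-200 for up to 14 days. After a 6-h fast, serum was taken pre-dose, at day 7 (orbital venous plexus, O2/CO2 anaesthesia) and at day 14 (cardiac puncture), stored at −80 °C, and assayed on a Hitachi 912 automatic analyzer. Mean ± SEM.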
# Rattus norvegicus [3] = assay: Amount of triglycerides in obese Zucker rats at pre-treatment at a dose of 100 mg/kg/day; procedure, shortened: as §2
# Rattus norvegicus [4] = assay: Percent decrease in nonesterified fatty acids in obese Zucker rats after 2 weeks of treatment at a dose of 30 mg/kg/day; parameters: scale not given: the % may be the effect or the level left; procedure, shortened: as §1
# Rattus norvegicus [5] = assay: Percent decrease in insulin in obese Zucker rats after 1 week of treatment at a dose of 100 mg/kg/day; parameters: scale not given: the % may be the effect or the level left; procedure, shortened: as §1
# Rattus norvegicus [6] = assay: Percent increase in insulin in obese Zucker rats after 2 weeks of treatment at a dose of 30 mg/kg/day; procedure, shortened: as §1
structure (smiles),measurement,setting,value
CC(C)(CO)CCCCC(=O)CCCCC(C)(C)CO,Activity,Rattus norvegicus [1],-19%
CC(C)(CCCCC(=O)CCCCC(C)(C)C(=O)O)C(=O)O,Activity,Rattus norvegicus [2],0.66 mg/dL
same,Activity,Rattus norvegicus [3],964 mg/dL
CC(C)(CCCCCC(=O)CCCCCC(C)(C)C(=O)O)C(=O)O,Activity,Rattus norvegicus [4],-49%
same,Activity,Rattus norvegicus [5],-46%
same,Activity,Rattus norvegicus [6],-21%

# Source: ChEMBL document CHEMBL1137992, “Long hydrocarbon chain keto diols and diacids that favorably alter lipid disorders in vivo” (J Med Chem, 2004)
